Results on eight compounds are retold here after ChEMBL document CHEMBL1144738, “Cytotoxic diterpenoids and sesquiterpenoids from Pteris multifida” (J Nat Prod, 2008).

By IC50 is commonly meant the concentration that gives 50% inhibition.

A value given as a limit tells only on which side of the number the result lay.

The test system of one test is LoVo. The test can be described thus: Cytotoxicity against human LoVo cells by SRB method. The format is functional, cell-based. In outline: (§1)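 Adherent cells were grown in RPMI1640 with 10% FBS, 100 U/mL penicillin and 100 U/mL streptomycin, then plated and incubated for 24 h. They were exposed to test compounds at 10^-2 to 10^2 µM for 72 h. Growth inhibition was read by sulforhodamine B (SRB) staining and expressed as IC50, the mean of triplicate points. Adriamycin and taxotere were positive controls.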
On the technique in general: The SRB assay estimates cell density from bound dye.

In the next test the test system is K562. The test can be described thus: Cytotoxicity against human K562 cells by WST-1 method.
A further test deals with KB. The test can be described thus: Cytotoxicity against human KB cells by SRB method. Format: functional, cell-based. A digest of the protocol:
as §1

For a further test, the system named is HepG2. The test can be described thus: Cytotoxicity against human HepG2 cells by SRB method. The format is functional, cell-based. In outline: as §1

Turning to `C=C1[C@@H]2CC[C@H]3[C@]4(C)C[C@H](O)C[C@](C)(CO)[C@H]4CC[C@]3(C2)[C@H]1O`, the IC50 in the test on LoVo is 20.3 µM; with K562 it was above 100 µM; in the test on KB, 26.4 µM; in the test on HepG2 it was above 100 µM.

Turning to `C=C1[C@@H]2CC[C@H]3[C@]4(C)C[C@H](O)C[C@](C)(CO)[C@H]4CC[C@]3([C@@H]2O)[C@H]1O`, the IC50 in the test with LoVo was 76.3 µM; with K562, above 100 µM; in the test with KB it was 69.6 µM; with HepG2 it was above 100 µM.

`Cc1cc2c(c(C)c1CCO[C@@H]1O[C@H](CO)[C@@H](OC(=O)/C=C/c3ccc(O)cc3)[C@H](O)[C@H]1O)C(=O)[C@H](C)C2`: the concentration for half-maximal inhibition (IC50) with LoVo was above 400 µM; with K562 it was 64.6 µM; in the test on KB, 45.3 µM; with HepG2 it was above 100 µM.

Regarding `Cc1cc2c(c(C)c1CCO)C(=O)[C@H](C)[C@@H]2O[C@@H]1O[C@H](CO)[C@@H](OC(=O)/C=C/c2ccc(O)cc2)[C@H](O)[C@H]1O`, the IC50 with LoVo was above 400 µM; in the test with K562, 9.57 µM; with KB, 23.8 µM; with HepG2 it was 9.26 µM.

`CC1(C)C[C@@H](O)C[C@]2(C)[C@@H]1[C@H](O)C[C@@]13C[C@@H](CC[C@H]12)[C@@](O)(CO)C3`: the IC50 in the test on LoVo came to 91.7 µM; with K562 it was 81.9 µM; in the test on KB it was 53.7 µM; in the test with HepG2 it was 82.4 µM.

In the case of `Cc1cc2c(c(C)c1CCO)C(=O)[C@@H](C)[C@@H]2O[C@@H]1O[C@H](CO)[C@@H](OC(=O)/C=C/c2ccc(O)cc2)[C@H](O)[C@H]1O`, the IC50 worked out at 11.3 µM with LoVo, 10.6 µM in the test with K562, 14.2 µM in the test with KB and 8.69 µM in the test with HepG2.

With `CC(=O)O[C@@]12CO[C@@H]1C[C@H](O)[C@@]1(C)C(=O)[C@H](O)C3=C(C)[C@@H](OC(=O)[C@H](O)[C@@H](NC(=O)OC(C)(C)C)c4ccccc4)C[C@@](O)([C@@H](OC(=O)c4ccccc4)[C@H]21)C3(C)C` [DOCETAXEL], the IC50 in the test with LoVo was 0.00197 µM; in the test on KB it was 0.00114 µM.

In the case of `COc1cccc2c1C(=O)c1c(O)c3c(c(O)c1C2=O)C[C@@](O)(C(=O)CO)C[C@@H]3O[C@H]1C[C@H](N)[C@H](O)[C@H](C)O1` [DOXORUBICIN], the IC50 in the test with LoVo was above 400 µM; with K562 it was 0.09 µM; with KB it was above 400 µM; in the test with HepG2, 0.06 µM.
